The test system of one assay is Streptococcus pneumoniae. As to the kind of experiment: Antibacterial activity against Streptococcus pneumoniae after 48 hrs by well diffusion assay. The assay is classed as functional. The method, boiled down: (§1)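 Clinical isolates identified biochemically; maintained on yeast extract–peptone–NaCl agar, pH 7.2, at 28 ± 2 °C. About 1 mL inoculum mixed into molten nutrient agar and poured. A central 5 mm well was cut and filled with 50 μL of compound in 10% DMSO, filter-sterilized, at various concentrations. 10% DMSO served as control. Inhibition zones were read after 48 h at room temperature.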
In general terms: Agar diffusion results depend on both activity and mobility in agar.

Another assay has as its system Salmonella typhi. The assay can be described thus: Antibacterial activity against Salmonella typhi after 48 hrs by well diffusion assay.
Another assay relates to Staphylococcus aureus. The assay can be described thus: Antibacterial activity against Staphylococcus aureus after 48 hrs by well diffusion assay. The assay is classed as functional. The method, boiled down:
as §1

The test system of a further assay is Pseudomonas aeruginosa. As to the kind of experiment: Antibacterial activity against Pseudomonas aeruginosa after 48 hrs by well diffusion assay. The assay is classed as functional. The procedure, abridged:
as §1

The mark [1] stands for this setting: Salmonella enterica subsp. enterica serovar Typhi.

Here are results for 13 compounds from ChEMBL document CHEMBL2151014, “Facile water promoted synthesis of 1,2,3-triazolyl dihydropyrimidine-2-thione hybrids - highly potent antibacterial agents” (2012).

Values after ≈ are worked out from the molar mass of the structure shown. Active and inactive are the calls of the source. No cut-off for these calls is given here.

As a reminder, the MIC99 is the lowest concentration that inhibits either 99% of growth or 99% of the strains tested, depending on the study. With `Cc1c(C2=CC(c3ccc(Cl)cc3Cl)NC(=S)N2)nnn1Cc1ccccc1` (configuration not stated), the values for the MIC99 against Streptococcus pneumoniae and against Staphylococcus aureus were 25 µg/mL (≈ 58.1 µM) and 43 µg/mL (≈ 99.9 µM), respectively. Also, the MIC99 result in the assay with Salmonella typhi (setting [1]) and in the assay with Pseudomonas aeruginosa was “inactive” in each case.

As to `COc1ccc(C2C=C(c3nnn(Cc4ccccc4)c3C)NC(=S)N2)cc1` (configuration not stated), the results for the MIC99 in the assay on Streptococcus pneumoniae and in the assay with Pseudomonas aeruginosa were 40 µg/mL (≈ 102 µM) and 10 µg/mL (≈ 25.5 µM), respectively. Moreover, the MIC99 entry in the assay on Salmonella typhi (setting [1]) and in the assay with Staphylococcus aureus was “inactive” each time.

Regarding `Cc1c(C2=CC(c3ccc(F)cc3)NC(=S)N2)nnn1Cc1ccccc1` (configuration not stated), the MIC99 amounted to 100 µg/mL (≈ 264 µM) in the assay with Streptococcus pneumoniae, 85 µg/mL (≈ 224 µM) against Staphylococcus aureus and 130 µg/mL (≈ 343 µM) in the assay on Pseudomonas aeruginosa. For the same compound, the MIC99 entry in the assay with Salmonella typhi (setting [1]) is “inactive”.

As to `Cc1c(C2=CC(c3ccccc3Br)NC(=S)N2)nnn1Cc1ccccc1` (configuration not stated), the MIC99 in the assay with Streptococcus pneumoniae stood at 33 µg/mL (≈ 74.9 µM). Moreover, the MIC99 result with Salmonella typhi (setting [1]), in the assay with Staphylococcus aureus and with Pseudomonas aeruginosa was “inactive” in each case.

In the case of `COc1ccc(C2C=C(c3nnn(Cc4ccccc4)c3C)NC(=S)N2)c(OC)c1` (configuration not stated), the MIC99 amounted to 42 µg/mL (≈ 99.6 µM) in the assay with Streptococcus pneumoniae and 32 µg/mL (≈ 75.9 µM) in the assay with Salmonella typhi (Salmonella enterica). Further, the MIC99 entry with Staphylococcus aureus and in the assay on Pseudomonas aeruginosa was “inactive” throughout.

With `Cc1ccccc1C1C=C(c2nnn(Cc3ccccc3)c2C)NC(=S)N1` (configuration not stated), the MIC99 turned out to be 19 µg/mL (≈ 50.6 µM) in the assay on Streptococcus pneumoniae, 25 µg/mL (≈ 66.6 µM) in the assay with Salmonella typhi (Salmonella enterica), 37 µg/mL (≈ 98.5 µM) in the assay on Staphylococcus aureus and 18 µg/mL (≈ 47.9 µM) against Pseudomonas aeruginosa.

Turning to `Cc1c(C2=CC(c3ccc(Br)cc3)NC(=S)N2)nnn1Cc1ccccc1` (configuration not stated), the MIC99 worked out at 44 µg/mL (≈ 99.9 µM) with Streptococcus pneumoniae, 120 µg/mL (≈ 272 µM) against Salmonella typhi (Salmonella enterica), 95 µg/mL (≈ 216 µM) in the assay with Staphylococcus aureus and 100 µg/mL (≈ 227 µM) with Pseudomonas aeruginosa.

Turning to `Cc1c(C2=CC(c3ccccc3)NC(=S)N2)nnn1Cc1ccccc1` (configuration not stated), the MIC99 against Streptococcus pneumoniae amounted to 19 µg/mL (≈ 52.6 µM); in the assay with Salmonella typhi (Salmonella enterica), 18 µg/mL (≈ 49.8 µM); with Staphylococcus aureus it was 10 µg/mL (≈ 27.7 µM); in the assay on Pseudomonas aeruginosa, 12 µg/mL (≈ 33.2 µM).

For `Cc1ccc(C2C=C(c3nnn(Cc4ccccc4)c3C)NC(=S)N2)cc1` (configuration not stated), the MIC99 is 16 µg/mL (≈ 42.6 µM) in the assay on Streptococcus pneumoniae, 13 µg/mL (≈ 34.6 µM) with Salmonella typhi (Salmonella enterica), 8 µg/mL (≈ 21.3 µM) against Staphylococcus aureus and 10 µg/mL (≈ 26.6 µM) in the assay with Pseudomonas aeruginosa.

On to `CN(C)[C@@H]1C(O)=C(C(N)=O)C(=O)[C@@]2(O)C(O)=C3C(=O)c4c(O)cccc4[C@@](C)(O)[C@H]3C[C@@H]12` [TETRACYCLINE], for which the MIC99 in the assay with Streptococcus pneumoniae was 20 µg/mL (≈ 45 µM); in the assay with Salmonella typhi (Salmonella enterica), 15 µg/mL (≈ 33.8 µM); in the assay with Staphylococcus aureus it was 10 µg/mL (≈ 22.5 µM); against Pseudomonas aeruginosa it was 10 µg/mL (≈ 22.5 µM).

In the case of `Cc1c(C2=CC(c3cccc(Br)c3)NC(=S)N2)nnn1Cc1ccccc1` (configuration not stated), the MIC99 in the assay on Streptococcus pneumoniae was found to be 35 µg/mL (≈ 79.5 µM); against Salmonella typhi (Salmonella enterica) it was 90 µg/mL (≈ 204 µM); with Staphylococcus aureus, 22 µg/mL (≈ 50 µM); against Pseudomonas aeruginosa it was 24 µg/mL (≈ 54.5 µM).

On to `Cc1c(C2=CC(c3ccc(Cl)cc3)NC(=S)N2)nnn1Cc1ccccc1` (configuration not stated), for which the MIC99 stood at 10 µg/mL (≈ 25.3 µM) with Streptococcus pneumoniae, 20 µg/mL (≈ 50.5 µM) in the assay with Salmonella typhi (Salmonella enterica), 10 µg/mL (≈ 25.3 µM) in the assay with Staphylococcus aureus and 9 µg/mL (≈ 22.7 µM) in the assay on Pseudomonas aeruginosa.

As to `Cc1c(C2=CC(c3ccc([N+](=O)[O-])cc3)NC(=S)N2)nnn1Cc1ccccc1` (configuration not stated), the MIC99 in the assay on Streptococcus pneumoniae turned out to be 20 µg/mL (≈ 49.2 µM); against Salmonella typhi (Salmonella enterica), 80 µg/mL (≈ 197 µM); in the assay on Staphylococcus aureus, 20 µg/mL (≈ 49.2 µM); against Pseudomonas aeruginosa it was 20 µg/mL (≈ 49.2 µM).
